Legend:
Assay type in all cases: functional, cell-based
HL-60 = experiment: Cytotoxicity against human HL60 cells assessed as decrease in cell viability after 48 hrs by MTS assay; conditions: HL-60, 48 h
Summary of the method: (§1)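 Cells kept in RPMI-1640 or DMEM with 10% FBS, 37 °C, 5% CO2. Seeded at 1 × 10^5 cells/mL; adherent lines left 12 h to attach, suspension cells (HL-60) seeded just before dosing. Triplicate wells at various concentrations for 48 h; MTS then 4 h at 37 °C; lysis in 20% SDS/50% DMF; OD 490 nm. IC50 by Reed and Muench method.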

A549 = experiment: Cytotoxicity against human A549 cells assessed as decrease in cell viability after 48 hrs by MTS assay; conditions: A549, 48 h; summary of the method: as §1
MCF7 = experiment: Cytotoxicity against human MCF7 cells assessed as decrease in cell viability after 48 hrs by MTS assay; conditions: MCF7, 48 h; summary of the method: as §1
SMMC-7721 = experiment: Cytotoxicity against human SMMC7721 cells assessed as decrease in cell viability after 48 hrs by MTS assay; conditions: SMMC-7721, 48 h; summary of the method: as §1
HeLa = experiment: Cytotoxicity against human HeLa cells assessed as decrease in cell viability after 48 hrs by MTS assay; summary of the method: as §1
SW480 = experiment: Cytotoxicity against human SW480 cells assessed as decrease in cell viability after 48 hrs by MTS assay; conditions: SW480, 48 h; summary of the method: as §1

SMILES | IC50 (HL-60) | IC50 (A549) | IC50 (MCF7) | IC50 (SMMC-7721) | IC50 (HeLa) | IC50 (SW480)
C=C1[C@@H]([C@H](C)C[C@@H]2C=C(C)C(=O)O2)CC[C@@]2(C)C3=CC[C@H]4C(C)(C)[C@H](O)CC[C@]4(C)[C@@H]3C[C@@H]12 | 7.36 µM | > 40 µM | 13.6 µM | > 40 µM | 18.6 µM | 25.4 µM
C=C1[C@@H]([C@H](C)C[C@@H](O)/C=C(\C)C(=O)O)CC[C@@]2(C)C3=CC[C@H]4C(C)(C)[C@H](OC(C)=O)CC[C@]4(C)[C@@H]3C[C@@H]12 | > 10 µM | > 10 µM | > 10 µM | > 10 µM | > 10 µM | > 10 µM
C=C1[C@@H]([C@H](C)CC/C=C(/C)C(=O)O)CC[C@@]2(C)C3=CC[C@H]4C(C)(C)C(=O)CC[C@]4(C)[C@@H]3C[C@@H]12 | > 10 µM | > 10 µM | > 10 µM | > 10 µM | > 10 µM | > 10 µM
C/C(=C/CC[C@@H](C)C1=C(CO)[C@@H]2C[C@@H]3C(=CC[C@H]4C(C)(C)C(=O)CC[C@]34C)[C@]2(C)CC1)C(=O)O | > 10 µM | > 10 µM | > 10 µM | > 10 µM | > 10 µM | > 10 µM
CC(=O)O[C@@H]1CC[C@]2(C)[C@@H]3C[C@H]4[C@@](C)(O)[C@@H]([C@H](C)CC/C=C(/C)C(=O)O)CC[C@@]4(C)C3=CC[C@H]2C1(C)C | > 10 µM | > 10 µM | > 10 µM | > 10 µM | > 10 µM | > 10 µM
CC(=O)O[C@@H]1CC[C@]2(C)[C@@H]3C[C@H]4C(CO)=C([C@H](C)CC/C=C(/C)C(=O)O)CC[C@@]4(C)C3=CC[C@H]2C1(C)C | > 10 µM | > 10 µM | > 10 µM | > 10 µM | > 10 µM | > 10 µM
C=C1[C@@H]([C@H](C)CC/C=C(/C)C(=O)O)CC[C@@]2(C)C3=CC[C@H]4C(C)(C)[C@@H](O)CC[C@]4(C)[C@@H]3C[C@@H]12 | > 10 µM | > 10 µM | > 10 µM | > 10 µM | > 10 µM | > 10 µM
C=C1[C@@H]([C@H](C)CC(=O)/C=C(\C)C(=O)O)CC[C@@]2(C)C3=CC[C@H]4C(C)(C)[C@H](OC(C)=O)CC[C@]4(C)[C@@H]3C[C@@H]12 | 3.11 µM | 13 µM | 4.61 µM | 11.6 µM | 7.77 µM | 5.99 µM
C=C1[C@@H]([C@H](C)C[C@H]2C=C(C)C(=O)O2)CC[C@@]2(C)C3=CC[C@H]4C(C)(C)[C@H](O)CC[C@]4(C)[C@@H]3C[C@@H]12 | 10.4 µM | 27.1 µM | 15.6 µM | 25 µM | 12.3 µM | 20.1 µM
CC(=O)O[C@@H]1CC[C@]2(C)[C@@H]3C[C@H]4C(C=O)=C([C@H](C)CC/C=C(/C)C(=O)O)CC[C@@]4(C)C3=CC[C@H]2C1(C)C | > 10 µM | > 10 µM | > 10 µM | > 10 µM | > 10 µM | > 10 µM
C=C1[C@@H]([C@H](C)CC/C=C(/C)C(=O)O)CC[C@@]2(C)C3=CC[C@H]4C(C)(C)[C@H](O)CC[C@]4(C)[C@@H]3C[C@@H]12 | > 10 µM | > 10 µM | > 10 µM | > 10 µM | > 10 µM | > 10 µM
C=C1[C@@H]([C@H](C)CC/C=C(/C)C(=O)O)CC[C@@]2(C)C3=CC(=O)[C@H]4C(C)(C)[C@H](OC(C)=O)CC[C@]4(C)[C@@H]3C[C@@H]12 | > 10 µM | > 10 µM | > 10 µM | > 10 µM | > 10 µM | > 10 µM
CC(=O)O[C@@H]1CC[C@]2(C)[C@@H]3CC4=C(CO)[C@@H]([C@H](C)CC/C=C(/C)C(=O)O)CC[C@@]4(C)C3=CC[C@H]2C1(C)C | > 10 µM | > 10 µM | > 10 µM | > 10 µM | > 10 µM | > 10 µM
C=C1[C@@H]([C@H](C)CC/C=C(/C)C(=O)O)CC[C@]2(C)[C@H]1C[C@H]1[C@@]3(C)CCC(=O)C(C)(C)[C@@H]3C[C@@H]3O[C@@]312 | > 10 µM | > 10 µM | > 10 µM | > 10 µM | > 10 µM | > 10 µM
CC(=O)O[C@H]1C(=O)[C@@]2(C)[C@H]([C@H](OC(=O)c3ccccc3)[C@]3(O)C[C@H](OC(=O)[C@H](O)[C@@H](NC(=O)c4ccccc4)c4ccccc4)C(C)=C1C3(C)C)[C@]1(OC(C)=O)CO[C@@H]1C[C@@H]2O [PACLITAXEL] | < 0.008 µM | < 0.008 µM | < 0.008 µM | < 0.008 µM | < 0.008 µM | < 0.008 µM
